High-throughput results deposited in PubChem by several laboratories.
UHRF1 binding = UHRF1 methylated DNA binding inhibitors, primary screen, counter-screen for MBD2 inhibitor project, biochemical, TR-FRET, human UHRF1, single concentration; E3 ubiquitin-protein ligase UHRF1 (Homo sapiens), Q96T88; hit rate 0.75% among 370,000; AID 687016, 2013; UHRF1 binding to methylated oligo; inhibition, % at 4.4 µM;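 also: UHRF1 SRA domain binding a hemimethylated CpG hairpin DNA probe; 0% = median of test compound wells and 100% = reference inhibitor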
Target sequence (Q96T88 whole entry, looked up, the tested form may be a part): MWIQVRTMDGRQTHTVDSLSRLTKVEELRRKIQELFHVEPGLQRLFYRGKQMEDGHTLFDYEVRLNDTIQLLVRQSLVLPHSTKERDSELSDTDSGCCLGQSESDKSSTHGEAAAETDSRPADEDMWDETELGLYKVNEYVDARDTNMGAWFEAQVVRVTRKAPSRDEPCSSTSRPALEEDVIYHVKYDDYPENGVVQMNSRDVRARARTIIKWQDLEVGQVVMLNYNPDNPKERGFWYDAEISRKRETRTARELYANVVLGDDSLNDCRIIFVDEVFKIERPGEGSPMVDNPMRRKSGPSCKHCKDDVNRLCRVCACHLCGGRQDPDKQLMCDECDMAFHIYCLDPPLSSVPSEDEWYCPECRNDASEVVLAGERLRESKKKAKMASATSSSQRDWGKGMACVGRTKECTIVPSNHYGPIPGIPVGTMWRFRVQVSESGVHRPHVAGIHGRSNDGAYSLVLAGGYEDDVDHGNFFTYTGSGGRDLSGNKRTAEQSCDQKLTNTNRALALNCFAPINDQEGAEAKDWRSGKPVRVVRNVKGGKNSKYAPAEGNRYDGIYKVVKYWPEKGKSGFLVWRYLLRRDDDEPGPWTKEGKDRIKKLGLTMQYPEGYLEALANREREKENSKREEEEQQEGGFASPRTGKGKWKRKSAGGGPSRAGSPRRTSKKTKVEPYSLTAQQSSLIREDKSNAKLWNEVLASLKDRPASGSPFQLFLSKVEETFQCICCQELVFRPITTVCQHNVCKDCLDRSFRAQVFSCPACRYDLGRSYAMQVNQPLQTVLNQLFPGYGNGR
DSG3 Ab inh = inhibitors of pemphigus antibody binding to DSG3, primary screen, biochemical, bead-based, flow cytometry, scFv-GFP; DSG3-coupled beads, scFv-anti-DSG3-GFP binding; hits give low values; hit rate 0.48% among 310,000; Desmoglein-3 (Homo sapiens), P32926; AID 588358, 2011; binding (percent of control), % at 10 µM;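 active = binding more than 3 SD below its plate's average and above zero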;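 also: hits lower antibody fragment binding to DSG3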
MBD2 inh = inhibitors of MBD2 binding to methylated DNA, primary screen, biochemical, TR-FRET, DNA-binding domain, human | MBD2 binding to methylated oligonucleotide | Methyl-CpG-binding domain protein 2 (Homo sapiens), Q9UBB5 | AID 686964, 2013 | inhibition, % at 4.4 µM | hit rate 0.31% among 370,000; in the data active = inhibition above about 13%
SUMO1-SIM PPI = modulators of SUMO1 protein-protein interactions, primary screen, biochemical, uHTS. hit rate 0.33% among 360,000. inhibition, % at 20 µM. SUMO1 binding to a labelled peptide, TR-FRET, 1 h. Small ubiquitin-related modifier 1 (Homo sapiens), P63165; in the data active = inhibition above about 37%
HCV NS3 hel inh = inhibitors of HCV NS3 helicase, primary screen, biochemical, Cy5 molecular beacon fluorescence | Hepatitis C virus NS3 helicase | NS3 helicase DNA unwinding | inhibition, % at 10.9 µM | hit rate 0.56% among 290,000 | AID 1800, 2009;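 active = inhibition above the mean of all tested compounds plus 3 SD, set per campaign, cut at about 35% in these data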;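 also: 0% = DMSO wells and 100% = thioflavine S control wells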
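assay system = NS3 helicase fragment of HCV | buffer or medium = MOPS pH 6.5, MgCl2, DTT, Tween20, BSA | timing = 60 min unwinding reaction at 25 °C after ATP addition | signal = Cy5 beacon fluorescence read at start and 1 h | read-out basis = % inhibition of unwinding | control set = low DMSO, high thioflavine S at 110 µM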
DNMT1 block = human DNMT1 methyltransferase inhibitors, primary screen, biochemical, molecular beacon, fluorescence, HinP1I cleavage, uHTS; inhibition (reported as % activation of signal), % at 10 µM; AID 588458, 2011; hit rate 0.83% among 360,000; in the data active = inhibition above about 50%
UHRF1 DNA bind = UHRF1 methylated DNA binding inhibitors, counter-screen for MBD2 inhibitor project, biochemical, TR-FRET, human UHRF1 | shares compounds with MBD2 inh | UHRF1 binding to methylated oligonucleotide | inhibition, % at 4.4 µM | hit rate 25% among 1,000 | AID 720530, 2013;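 also: UHRF1 SRA domain binding a labeled hemimethylated CpG hairpin DNA; 0% = vehicle only and 100% = reference inhibitor with vehicle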
MBD2 DBD conf = inhibitors of MBD2 binding to methylated DNA, confirmation, biochemical, TR-FRET, DNA-binding domain, human. AID 720531, 2013. TR-FRET MBD2-DBD binding to methylated oligonucleotide. inhibition, % at 4.4 µM. shares compounds with MBD2 inh. hit rate 26% among 1,000; in the data active = inhibition above about 14%
* hit, by the source's call; nt = not tested or not shown. The list is not random: actives were taken first. Their share in the collection is about 2.5%. Rule as the data show it, unless noted: active = inhibition above about 21%; inactive = the rest.

SMILES	UHRF1 binding	DSG3 Ab inh	MBD2 inh	SUMO1-SIM PPI	HCV NS3 hel inh	DNMT1 block	UHRF1 DNA bind	MBD2 DBD conf
Cc1c(C(=O)N2CCCCCC2)c(S(=O)(=O)Nc2ccccc2F)c(C)n1C	4.5	nt	0.2	6.7	0.9	1.4	nt	nt
COc1ccc(C)cc1NC(=O)C1CCN(C(=O)c2ccco2)CC1	-2.1	nt	13.9*	-4.7	-0.2	-0.1	8.7	3.1
COc1ccc(OC)c(NC(=O)COC(=O)CCC2CCCC2)c1	-0.4	nt	-0.8	-2.4	nt	-0.8	nt	nt
CC1=NNC(=O)C1CCC(=O)N/N=C/c1ccccc1 (stereo not drawn)	-0.9	107.4	26.6*	-1.5	6.9	-1.5	7.4	1.5
COc1ccc(CCNC(=O)Cn2nnc(-c3cccs3)n2)cc1OC	-1.3	104.3	-0.9	13.2	3.9	-1.4	nt	nt
CCN(CC)S(=O)(=O)c1ccc(N2CCOCC2)c(NC(=O)c2ccc(C#N)cc2)c1	25.0*	94.5	14.2*	-3.9	-0.9	1.8	9.1	5.0
Clc1ccccc1C1Nc2cccc3cccc(c23)N1	-1.2	119.3	-3.9	2.6	12.0	-15.6	nt	nt
O=C(O)c1cccc(N2C(=O)CCC2=O)c1	nt	nt	nt	nt	-1.4	nt	nt	nt
COC(=O)c1ccc(/C=N/Nc2nc(-c3ccc(Cl)cc3Cl)cs2)cc1	nt	nt	nt	nt	-4.0	nt	nt	nt
COc1ccc2cc([C@H](C)C(=O)OCc3cn(CC(=O)c4ccc(O)cc4)nn3)ccc2c1	18.4	100.2	15.1*	2.9	nt	37.4	13.1	10.9
CCOc1ccc(CCN2C(=O)C(=O)N([C@@H](CC(C)C)CN3CCC[C@H]3CN3C(=O)C(=O)NC[C@@H]3CC(C)C)C[C@@H]2Cc2ccc(O)cc2)cc1	22.2*	nt	15.6*	3.1	nt	nt	3.9	5.4
O=C(CSc1ccccc1)NN1C(=O)c2ccccc2C1=O	0.3	nt	0.2	-15.7	4.3	0.5	nt	nt
COCCCNC(=O)c1cc2c(=O)n3cccc(C)c3nc2n(C(C)C)c1=N	21.6*	98.3	13.6*	-14.4	5.3	4.8	3.2	2.3
O=C1OCC(c2ccccc2)=C1c1ccccc1	21.5*	99.9	22.4*	1.2	-1.2	1.0	36.3*	38.3*
O=C(CCc1ccccc1)N[C@H]1[C@@H](OC(=O)c2cccnc2)CCC[C@]12C(=O)N(Cc1ccccc1)c1ccccc12	18.2	nt	17.1*	nt	nt	nt	9.2	7.9
Cc1ccc(OCc2n[nH]c(=S)n2-c2ccc(Cl)cc2)cc1	0.0	108.1	5.9	2.9	13.0	-0.8	nt	nt
COc1ccc2[nH]c3c(c2c1)CCN1C(=O)N([C@@H](C)C(=O)NCC2CCCO2)C(=O)[C@]31C (stereo partly drawn)	2.7	nt	0.7	3.6	2.5	-12.1	nt	nt
Cc1ccc(Nc2nc(-c3cccs3)cs2)nc1	1.0	144.8	4.3	-7.6	-4.5	-12.4	nt	nt
COc1ccc(/C=N/NC(=O)c2ccn[nH]2)cc1Cn1nc(C)c([N+](=O)[O-])c1C	-0.6	104.4	3.3	-6.9	-7.2	-2.1	nt	nt
COCCCn1c(C)cc(C(=O)COC(=O)CCc2nc3ccccc3c(=O)[nH]2)c1C	-2.1	nt	9.1	nt	1.7	nt	nt	nt
NNC(=O)Cn1c2ccccc2c2ccccc21	-2.4	nt	13.8*	-1.8	-3.6	-0.9	7.9	2.9
O=C1C(=Cc2cccs2)CCc2ccccc21	-1.4	nt	-1.5	nt	nt	nt	nt	nt
CCOC(=O)Nc1nc(-c2ccc(Cl)cc2Cl)cs1	20.3	102.8	13.3*	-3.0	8.0	-60.0	25.8*	8.4
Cc1ccc(C(=O)N/N=C/c2ccc(-c3cccc(Cl)c3)o2)cn1	-2.9	112.9	3.1	8.5	7.1	-1.5	nt	nt
Cc1cc(NS(=O)(=O)c2ccc(NC(=S)NC(=O)c3cccnc3)cc2)no1	64.7*	101.0	27.1*	5.5	1.7	-1.3	4.2	1.9
SMILES	UHRF1 binding	DSG3 Ab inh	MBD2 inh	SUMO1-SIM PPI	HCV NS3 hel inh	DNMT1 block	UHRF1 DNA bind	MBD2 DBD conf
CN(C)c1cccc(C(=O)OC(C(=O)Nc2ccc(Cl)cc2C(F)(F)F)c2ccccc2)c1 (stereo not drawn)	14.7	107.0	-0.9	7.1	7.2	3.4	nt	nt
O=c1[nH]c2ccccc2cc1-c1nnn(-c2ccc(F)cc2)n1	-0.3	101.5	-0.9	-0.7	0.4	-0.9	nt	nt
CC(Oc1ccccc1F)C(=O)/C=C/N(C)C (stereo not drawn)	nt	102.0	nt	4.4	8.7	-2.4	nt	nt
Cc1cc(/C=C2\SC(=O)NC2=O)c(C)n1-c1ccc(N(C)C)cc1	38.9*	106.2	16.5*	-4.1	0.0	1.1	8.0	3.2
CC1(C(=O)NS(=O)(=O)c2ccc(F)cc2F)CCN1C(=O)CCc1ccc(Cl)cc1Cl (stereo not drawn)	16.6	nt	26.4*	7.8	nt	-0.7	8.2	0.8
CCS(=O)(=O)c1ccc2oc(SCC(=O)NC34CC5CC(CC(C5)C3)C4)nc2c1	1.2	100.7	5.2	-0.6	-0.6	6.4	nt	nt
Cc1ccccc1N1CCN(CCCCN2C(=O)C3CCCN3C2=O)CC1 (stereo not drawn)	-4.7	97.8	-0.3	7.1	2.8	0.8	nt	nt
Cc1cc(C)cc(CC2CC(=O)N(c3cc(C)ccc3C)C2=O)c1 (stereo not drawn)	-0.6	93.8	-2.0	2.4	-5.0	3.8	nt	nt
CC(=O)Nc1ccc(S(=O)(=O)NCc2ccc(C(=O)NCCCN3CCC(C)CC3)cc2)cc1	0.4	104.4	5.2	-6.8	-0.3	-0.1	nt	nt
O=C(O)c1ccc(-c2ccc(Cl)cc2Cl)o1	-5.7	100.0	-10.2	1.3	4.2	4.9	nt	nt
CCN1C(=O)CC(N2CCC(C(=O)N3CCOCC3)CC2)C1=O (stereo not drawn)	22.7*	nt	15.2*	-1.0	-2.0	-0.5	8.2	3.0
COC(=O)[C@H](CC(C)C)N(Cc1cn(Cc2ccc(C)cc2)nn1)S(=O)(=O)c1ccccc1Br	18.9	nt	18.4*	nt	nt	nt	6.2	8.4
O=C(O)CCCCC1CCSS1 (stereo not drawn)	48.1*	92.0	22.4*	3.4	20.8	13.6	36.4*	15.8*
